Laboratory results reported in ChEMBL document CHEMBL4334441, “Exploitation of Antibiotic Resistance as a Novel Drug Target: Development of a β-Lactamase-Activated Antibacterial Prodrug” (J Med Chem, 2019).
≈ marks a conversion by molar mass, not a printed value. Calls of active or inactive are those of the source. No cut-off for these calls is given here.

Columns and labels:
[1] = Selectivity ratio of MIC for ciprofloxacin-susceptible Escherichia coli CFT073 harboring pSU18 to MIC for ciprofloxacin-susceptible Escherichia coli DH5[alpha]; type: ADME
Escherichia coli [2] = experiment: Growth inhibition of ciprofloxacin-susceptible Escherichia coli CFT073 harboring pSU18 incubated for 18 hrs by broth microdilution method; type: organism-based; conditions: in vivo
Method in brief: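 MIC determination in E. coli CFT073, either wild type or carrying pSU18 (empty pEMP, or encoding CTX-M, NDM-1 or KPC). Dose–response growth curves were run, and each point is the mean ± SEM of n = 3. The MIC is the minimal concentration that inhibits bacterial growth.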

Escherichia coli [3] = experiment: Growth inhibition of Escherichia coli DH5[alpha] expressing ESBL TEM-116 incubated for 18 hrs by broth microdilution method; type: functional
[4] = Prodrug activation in Escherichia coli CFT073 harboring CTX-M-1 assessed as bacterial CTX-M-1-mediated compound hydrolysis incubated for 1 hr by 1H-NMR analysis; conditions: bacteria
Method in brief: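 Whole-cell hydrolysis used E. coli CFT073 carrying pSU18 encoding CTX-M-1. The read-out was percentage of compound hydrolysed after 60 min.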

Escherichia coli [5] = experiment: Growth inhibition of Escherichia coli CFT073 harboring pSU18 and CTX-M-1 incubated for 18 hrs by broth microdilution method; conditions: CFT073, 18 h
Escherichia coli [6] = experiment: Growth inhibition of ciprofloxacin-susceptible Escherichia coli DH5[alpha] incubated for 18 hrs by broth microdilution method; type: organism-based; conditions: in vivo
Method in brief: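 MIC determination against E. coli DH5α, either lacking β-lactamase or expressing the ESBL TEM-116. The MIC is the minimal concentration that inhibits bacterial growth.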

[7] = target: DNA gyrase (Escherichia coli) (UniProt P0AES6+P0AES4); conditions: 1 uM
Enterococcus faecalis [8] = experiment: Effect on growth of Enterococcus faecalis ATCC 29212 incubated for 18 hrs by broth microdilution method; type: organism-based; conditions: in vivo
Enterococcus faecalis [9] = experiment: Effect on growth of Enterococcus faecalis GW01 incubated for 18 hrs by broth microdilution method; type: organism-based; conditions: in vivo
[10] = Prodrug activation in Escherichia coli DH5[alpha] expressing TEM-116 assessed as bacterial TEM-116 mediated compound hydrolysis at 100 uM incubated for 90 mins by 1H-NMR spectra analysis; conditions: bacteria, 1.5 h
[11] = Prodrug activation in Escherichia coli DH5[alpha] expressing beta-lactamase CTX-M-1 assessed as bacterial CTX-M-1-mediated compound hydrolysis at 100 uM incubated for 60 mins by 1H-NMR spectra analysis; conditions: bacteria
[12] = Drug metabolism in CTX-M-1-deficient Escherichia coli DH5[alpha] assessed as compound hydrolysis at 100 uM incubated for 60 mins by 1H-NMR spectra analysis; type: ADME; conditions: CTX-M-1-deficient Escherichia coli DH5alpha cells, read-out: Drug metabolism
[13] = Drug metabolism in TEM-116-deficient Escherichia coli DH5[alpha] assessed as compound hydrolysis at 100 uM incubated for 90 mins by 1H-NMR spectra analysis; type: ADME; conditions: TEM-116-deficient Escherichia coli DH5alpha cells, read-out: Drug degradation
[14] = Prodrug activation in Escherichia coli DH5[alpha] expressing TEM-116 assessed as bacterial TEM-116 mediated compound hydrolysis at 50 uM incubated for 60 mins by 1H-NMR spectra analysis; conditions: bacteria

## CC(=O)OCC1=C(C(=O)O)N2C(=O)[C@@H](NC(=O)c3ccc(C)cc3)[C@H]2SC1
[1]
  Selectivity ratio: <= 2
Escherichia coli [2]
  MIC: > 400 µM
Escherichia coli [3]
  MIC: > 400 µM
[4]
  Drug metabolism: 3%
Escherichia coli [5]
  MIC: > 400 µM
Escherichia coli [6]
  MIC: > 400 µM

## CC(=O)OCC1=C(C(=O)O)N2C(=O)[C@@H](NC(=O)c3ccc([N+](=O)[O-])cc3)[C@H]2SC1
Escherichia coli [3]
  MIC: > 400 µM
Escherichia coli [6]
  MIC: > 400 µM

## CC(=O)OCC1=C(C(=O)O)N2C(=O)[C@@H](NC(=O)Cc3ccc(F)cc3)[C@H]2SC1
[1]
  Selectivity ratio: <= 2
Escherichia coli [2]
  MIC: 100 µM (≈ 40.8 µg/mL)
Escherichia coli [3]
  MIC: 200 µM (≈ 81.7 µg/mL)
[4]
  Drug metabolism: 18%
Escherichia coli [5]
  MIC: > 400 µM
Escherichia coli [6]
  MIC: 100 µM (≈ 40.8 µg/mL)

## CC(=O)OCC1=C(C(=O)O)N2C(=O)[C@@H](NC(=O)Cc3ccccc3)[C@H]2SC1 [CEFALORAM]
[1]
  Selectivity ratio: <= 2
Escherichia coli [2]
  MIC: 50 µM (≈ 19.5 µg/mL)
Escherichia coli [3]
  MIC: 100 µM (≈ 39 µg/mL)
[4]
  Drug metabolism: 17%
Escherichia coli [5]
  MIC: > 400 µM
Escherichia coli [6]
  MIC: 50 µM (≈ 19.5 µg/mL)

## O=C(O)c1cn(C2CC2)c2cc(N3CCNCC3)c(F)cc2c1=O [CIPROFLOXACIN]
[7]
  inhibition: Active
Enterococcus faecalis [8]
  Activity: Toxic
Enterococcus faecalis [9]
  Activity: Toxic

## CC(=O)OCC1=C(C(=O)O)N2C(=O)[C@@H](NC(=O)Cc3ccc(Br)cc3)[C@H]2SC1
[1]
  Selectivity ratio: <= 2
Escherichia coli [2]
  MIC: 100 µM (≈ 46.9 µg/mL)
Escherichia coli [3]
  MIC: 800 µM (≈ 375 µg/mL)
[4]
  Drug metabolism: 9%
Escherichia coli [5]
  MIC: > 400 µM
Escherichia coli [6]
  MIC: 200 µM (≈ 93.9 µg/mL)

## CCCCCC(=O)N[C@@H]1C(=O)N2C(C(=O)O)=C(COC(C)=O)CS[C@H]12
[1]
  Selectivity ratio: <= 2
Escherichia coli [2]
  MIC: 100 µM (≈ 37 µg/mL)
Escherichia coli [3]
  MIC: > 800 µM
[4]
  Drug metabolism: 7%
Escherichia coli [5]
  MIC: > 400 µM
Escherichia coli [6]
  MIC: 200 µM (≈ 74.1 µg/mL)

## CCCC(=O)N[C@@H]1C(=O)N2C(C(=O)O)=C(COC(C)=O)CS[C@H]12
[1]
  Selectivity ratio: <= 2
Escherichia coli [2]
  MIC: 200 µM (≈ 68.5 µg/mL)
Escherichia coli [3]
  MIC: 400 µM (≈ 137 µg/mL)
[4]
  Drug metabolism: 25%
Escherichia coli [5]
  MIC: > 400 µM
Escherichia coli [6]
  MIC: 100 µM (≈ 34.2 µg/mL)

## CC(=O)OCC1=C(C(=O)O)N2C(=O)[C@@H](NC(=O)c3ccco3)[C@H]2SC1
[1]
  Selectivity ratio: <= 2
Escherichia coli [2]
  MIC: > 400 µM
Escherichia coli [3]
  MIC: > 400 µM
[4]
  Drug metabolism: 64%
Escherichia coli [5]
  MIC: > 400 µM
Escherichia coli [6]
  MIC: > 400 µM

## CC(=O)OCC1=C(C(=O)O)N2C(=O)[C@@H](NC(=O)C3CCCCC3)[C@H]2SC1
Escherichia coli [3]
  MIC: > 400 µM
Escherichia coli [6]
  MIC: > 400 µM

## CC(=O)OCC1=C(C(=O)O)N2C(=O)[C@@H](NC(=O)Cc3ccc(C)cc3)[C@H]2SC1
[1]
  Selectivity ratio: <= 2
Escherichia coli [2]
  MIC: 100 µM (≈ 40.4 µg/mL)
Escherichia coli [3]
  MIC: 400 µM (≈ 162 µg/mL)
[4]
  Drug metabolism: 7%
Escherichia coli [5]
  MIC: > 400 µM
Escherichia coli [6]
  MIC: 100 µM (≈ 40.4 µg/mL)

## CC(=O)OCC1=C(C(=O)O)N2C(=O)[C@@H](NC(=O)Cc3cc(Br)cs3)[C@H]2SC1
[1]
  Selectivity ratio: <= 2
Escherichia coli [2]
  MIC: 50 µM (≈ 23.8 µg/mL)
Escherichia coli [3]
  MIC: 200 µM (≈ 95.1 µg/mL)
Escherichia coli [5]
  MIC: > 400 µM
Escherichia coli [6]
  MIC: 50 µM (≈ 23.8 µg/mL)

## CC(=O)OCC1=C(C(=O)O)N2C(=O)[C@@H](NC(=O)[C@H](C)c3ccccc3)[C@H]2SC1
[1]
  Selectivity ratio: <= 2
Escherichia coli [2]
  MIC: > 400 µM
Escherichia coli [3]
  MIC: > 800 µM
Escherichia coli [5]
  MIC: > 400 µM
Escherichia coli [6]
  MIC: 400 µM (≈ 162 µg/mL)

## CC(=O)OCC1=C(C(=O)O)N2C(=O)[C@@H](NC(=O)Cc3cccc(Oc4ccccc4)c3)[C@H]2SC1
[1]
  Selectivity ratio: <= 2
Escherichia coli [2]
  MIC: >= 400 uM
Escherichia coli [3]
  MIC: > 800 µM
Escherichia coli [5]
  MIC: > 400 µM
Escherichia coli [6]
  MIC: > 800 µM

## CC(=O)OCC1=C(C(=O)O)N2C(=O)[C@@H](NC(=O)Cc3ccc(Oc4ccccc4)cc3)[C@H]2SC1
[1]
  Selectivity ratio: <= 2
Escherichia coli [2]
  MIC: > 400 µM
[10]
  Drug metabolism: 54%
[11]
  Drug metabolism: 94%
Escherichia coli [3]
  MIC: > 800 µM
[4]
  Drug metabolism: 4%
[12]
  metabolised at 1 h, 100 µM: 0%
Escherichia coli [5]
  MIC: > 400 µM
[13]
  metabolised at 1.5 h, 100 µM: 13%
Escherichia coli [6]
  MIC: > 800 µM

## CC(=O)OCC1=C(C(=O)O)N2C(=O)[C@@H](NC(=O)Cc3cccs3)[C@H]2SC1 [CEPHALOTHIN]
[1]
  Selectivity ratio: <= 2
Escherichia coli [2]
  MIC: 25 µM (≈ 9.91 µg/mL)
[11]
  Drug metabolism: 100%
Escherichia coli [3]
  MIC: 100 µM (≈ 39.6 µg/mL)
[14]
  Drug metabolism: 61%
[4]
  Drug metabolism: 68%
[12]
  metabolised at 1 h, 100 µM: 0%
Escherichia coli [5]
  MIC: > 400 µM
Escherichia coli [6]
  MIC: 12.5 µM (≈ 4.96 µg/mL)

## COc1ccc(C(=O)N[C@@H]2C(=O)N3C(C(=O)O)=C(COC(C)=O)CS[C@H]23)cc1
[1]
  Selectivity ratio: <= 2
Escherichia coli [2]
  MIC: > 400 µM
Escherichia coli [3]
  MIC: > 800 µM
[4]
  Drug metabolism: 3%
Escherichia coli [5]
  MIC: > 400 µM
Escherichia coli [6]
  MIC: > 800 µM

## CC(=O)OCC1=C(C(=O)O)N2C(=O)[C@@H](NC(=O)Cc3ccsc3)[C@H]2SC1
[1]
  Selectivity ratio: <= 2
Escherichia coli [2]
  MIC: 50 µM (≈ 19.8 µg/mL)
Escherichia coli [3]
  MIC: 200 µM (≈ 79.3 µg/mL)
[4]
  Drug metabolism: 32%
Escherichia coli [5]
  MIC: > 400 µM
Escherichia coli [6]
  MIC: 50 µM (≈ 19.8 µg/mL)

## CC(=O)OCC1=C(C(=O)O)N2C(=O)[C@@H](NC(=O)Cc3cccc(C)c3)[C@H]2SC1
[1]
  Selectivity ratio: <= 2
Escherichia coli [2]
  MIC: 200 µM (≈ 80.9 µg/mL)
Escherichia coli [3]
  MIC: 400 µM (≈ 162 µg/mL)
[4]
  Drug metabolism: 16%
Escherichia coli [5]
  MIC: > 400 µM
Escherichia coli [6]
  MIC: 200 µM (≈ 80.9 µg/mL)

## CC(=O)OCC1=C(C(=O)O)N2C(=O)[C@@H](NC(=O)Cc3ccc(Cl)cc3)[C@H]2SC1
[1]
  Selectivity ratio: <= 2
Escherichia coli [2]
  MIC: 100 µM (≈ 42.5 µg/mL)
Escherichia coli [3]
  MIC: 400 µM (≈ 170 µg/mL)
[4]
  Drug metabolism: 14%
Escherichia coli [5]
  MIC: > 400 µM
Escherichia coli [6]
  MIC: 100 µM (≈ 42.5 µg/mL)

## CC(=O)OCC1=C(C(=O)O)N2C(=O)[C@@H](NC(=O)Cc3ccc(-c4ccccc4)cc3)[C@H]2SC1
[1]
  Selectivity ratio: <= 2
Escherichia coli [2]
  MIC: > 400 µM
[10]
  Drug metabolism: 69%
[11]
  Drug metabolism: 100%
Escherichia coli [3]
  MIC: > 800 µM
[4]
  Drug metabolism: 4%
[12]
  metabolised at 1 h, 100 µM: 0%
Escherichia coli [5]
  MIC: > 400 µM
[13]
  metabolised at 1.5 h, 100 µM: 14%
Escherichia coli [6]
  MIC: > 800 µM

## CC(=O)OCC1=C(C(=O)O)N2C(=O)[C@@H](NC(=O)c3ccccc3)[C@H]2SC1
[1]
  Selectivity ratio: <= 2
Escherichia coli [2]
  MIC: > 400 µM
Escherichia coli [3]
  MIC: > 400 µM
[4]
  Drug metabolism: 26%
Escherichia coli [5]
  MIC: > 400 µM
Escherichia coli [6]
  MIC: > 400 µM

## CC(=O)N[C@@H]1C(=O)N2C(C(=O)O)=C(COC(C)=O)CS[C@H]12
[1]
  Selectivity ratio: <= 2
Escherichia coli [2]
  MIC: 400 µM (≈ 126 µg/mL)
[4]
  Drug metabolism: 67%
Escherichia coli [5]
  MIC: > 400 µM
Escherichia coli [6]
  MIC: 200 µM (≈ 62.9 µg/mL)
